# In PubChem BioAssay:
# A number with no mark means an inactive call.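 How the source made its calls, unless noted: active means viability at or below 30% in both replicate assays; inconclusive means viability at or below 30% in just one of the two assays; inactive means the rest.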
# Test: SK-BR-3 cell growth inhibitors, pilot screen, 24 h, human (AID 572;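 active means viability at or below 10% of carrier control in both of two separate runs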;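 further: compound exposure lasted between 18 and 24 h rather than exactly 24 h; 100% = carrier-treated control wells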)
# Conditions: SK-BR-3 viability, CellTiter-Glo luminescence, at 10 µM, hits give low values
row,SMILES,viability
1,CCN(CC)S(=O)(=O)c1ccc2oc(C(=O)O)c(C)c2c1,108%
2,COCCN1CN(S(=O)(=O)c2ccccc2)c2nc3ccccc3nc21,101%
3,COc1ccc(S(=O)(=O)NCc2ccc(C(=O)O)cc2)cc1,102%
4,Cc1ccc2c(c1)sc1ncc(NC(=O)c3ccccc3)c(=O)n12,88.5%
5,CCOC(=O)N1CCC(N2C(=O)c3ccccc3C2Nc2cccnc2)CC1 (stereo not given),91.5%
6,CCCCOC(=O)CSc1nc2c(cc1C#N)C(=O)CC(C)(C)C2,87%
7,CN(C)c1cccc(NC(=O)CCc2ccccc2)c1,86%
8,CCc1nc(N[C@@H](Cc2c[nH]c3ccccc23)C(=O)O)c2oc3ccccc3c2n1,100%
9,O=C(CSc1nnc(C2COc3ccccc3O2)o1)N1CCCc2ccccc21 (stereo not given),85.5%
10,COc1ccc(CCNc2oc(-c3ccccc3OC)nc2C#N)cc1,88%
11,CCCn1c(SCC(=O)NC(C)(C)C)nnc1C(C)C,110%
12,COc1cc(N=c2ssnc2Cl)cc(OC)c1,84.5%
13,COCCn1c(=O)[nH]c2cc(C(=O)N3CCN(Cc4ccc5c(c4)OCO5)CC3)ccc2c1=O,93.5%
14,CCCCCC1CC(CC#CCN2CCOCC2)C(=O)O1 (stereo not given),86%
15,CC(NC(=O)c1ccco1)c1ccc2c(c1)OCCO2 (stereo not given),116%
16,Cn1c(=O)[nH]c(=O)c2c1nc(N1CCCCCC1)n2CCCSc1nc2ccccc2o1,84.5%
17,O=S(=O)(c1ccc(S(=O)(=O)N(Cc2ccco2)Cc2ccccc2Cl)cc1)N1CCCC1,96%
18,CCOC(=O)c1[nH]c(C)c(C(=O)Nc2ccccc2F)c1C,89.5%
19,C=CCN(CC=C)C(=O)CN1C(=O)c2ccccc2C1=O,125%
20,COc1ccccc1C(=O)NC(C)C(c1cccs1)N1CCN(C)CC1 (stereo not given),103%

row,SMILES,viability
1,O=C(CSc1nnnn1C1CCCC1)N1CCN(C(=O)c2ccco2)CC1,82%
2,Cc1ccccc1-c1nc(CS(=O)(=O)CC(=O)N(C)C2CCCCC2)c(C)o1,108%
3,O=S(=O)(c1ccc(OCC(O)CN2CCN(c3ccccc3)CC2)cc1)N1CCOCC1 (stereo not given),100%
4,O=C(C1CCCO1)N1CCN(C(c2ccccc2)c2ccccc2)CC1 (stereo not given),98.5%
5,CCn1nnnc1SCC(=O)N1CCOCC1,116%
6,CC(NC(=O)c1ccc2c(c1)OCO2)C(c1cccs1)N1CCOCC1 (stereo not given),97.5%
7,CCC12CN3CC(CC)(CN(C1)C3c1ccc(OC(C)C)cc1)C2=O (stereo not given),94%
8,O=C1CCC(c2ccccc2)N1C(=O)c1cccnc1 (stereo not given),129%
9,CCOC(=O)CSc1nnc(CNC(=O)c2cccs2)n1-c1cc(OC)ccc1OC,96.5%
10,Cn1c(=O)c2c(nc(NCc3ccco3)n2C/C=C/c2ccccc2)n(C)c1=O,100%
11,O=C(CS(=O)(=O)c1cn(Cc2ccc(Cl)cc2)c2ccccc12)N1CCOCC1,84%
12,CCN(C(=O)CN1CCN(c2ccccc2OC)CC1)c1c(N)n(Cc2ccccc2)c(=O)[nH]c1=O,113%
13,CCn1c(CNc2ccc(C)cc2)nnc1SCC(=O)NCc1ccccc1,89%
14,CCOC(=O)N1CCC(NC(=O)C2CCCN2C(=O)OCc2ccccc2)CC1 (stereo not given),93%
15,Cc1ccc(-c2nnc(-c3ccc(Br)cc3)o2)o1,100%
16,CN(C)S(=O)(=O)c1ccc(C(=O)N2CCCC2c2nc3ccccc3s2)cc1 (stereo not given),98%
17,CC(=O)c1c(OCC(=O)O)ccc2c(C)cc(=O)oc12,136%
18,Cc1ccc2cc(C(c3nnnn3CC3CCCO3)N3CCc4ccccc4C3)c(=O)[nH]c2c1 (stereo not given),87%
19,O=C(c1ccccc1)N1CCN(CC2CC=CCC2)CC1 (stereo not given),82.5%
20,Cc1ccccc1-c1nc(CS(=O)(=O)CC(=O)NCc2ccccc2)c(C)o1,93.5%

# Test: HUVEC growth inhibition – cell-based, human, primary screen (AID 575);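 further: 100% = median of untreated cell wells with 0.1% DMSO on each plate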
# Conditions: HUVEC proliferation, CellTiter-Glo luminescence, 72 h; at 10 µM; hits give low values
# Outline: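 System – primary HUVEC, no more than 12 passages · Medium – Low-serum (2% FBS) EBM, supplemented · Times – 72 h exposure, 37 °C, 5% CO2, 30 min RT equilibration · Measured by – luminescent ATP assay · Read-out – % viability relative to median vehicle-well signal on each plate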
row,SMILES,viability
1,CCN(CC)S(=O)(=O)c1ccc2oc(C(=O)O)c(C)c2c1,102%
2,COCCN1CN(S(=O)(=O)c2ccccc2)c2nc3ccccc3nc21,109%
3,COc1ccc(S(=O)(=O)NCc2ccc(C(=O)O)cc2)cc1,107%
4,Cc1ccc2c(c1)sc1ncc(NC(=O)c3ccccc3)c(=O)n12,114%
5,CCOC(=O)N1CCC(N2C(=O)c3ccccc3C2Nc2cccnc2)CC1 (stereo not given),112%
6,CCCCOC(=O)CSc1nc2c(cc1C#N)C(=O)CC(C)(C)C2,91.2%
7,CN(C)c1cccc(NC(=O)CCc2ccccc2)c1,89.9%
8,CCc1nc(N[C@@H](Cc2c[nH]c3ccccc23)C(=O)O)c2oc3ccccc3c2n1,71.7%
9,O=C(CSc1nnc(C2COc3ccccc3O2)o1)N1CCCc2ccccc21 (stereo not given),60.9%
10,COc1ccc(CCNc2oc(-c3ccccc3OC)nc2C#N)cc1,86.4%
11,CCCn1c(SCC(=O)NC(C)(C)C)nnc1C(C)C,95.9%
12,COc1cc(N=c2ssnc2Cl)cc(OC)c1,78%
13,COCCn1c(=O)[nH]c2cc(C(=O)N3CCN(Cc4ccc5c(c4)OCO5)CC3)ccc2c1=O,117%
14,CCCCCC1CC(CC#CCN2CCOCC2)C(=O)O1 (stereo not given),83.4%
15,CC(NC(=O)c1ccco1)c1ccc2c(c1)OCCO2 (stereo not given),90.7%
16,Cn1c(=O)[nH]c(=O)c2c1nc(N1CCCCCC1)n2CCCSc1nc2ccccc2o1,66.4%
17,O=S(=O)(c1ccc(S(=O)(=O)N(Cc2ccco2)Cc2ccccc2Cl)cc1)N1CCCC1,79%
18,CCOC(=O)c1[nH]c(C)c(C(=O)Nc2ccccc2F)c1C,61.8%
19,C=CCN(CC=C)C(=O)CN1C(=O)c2ccccc2C1=O,97.5%
20,COc1ccccc1C(=O)NC(C)C(c1cccs1)N1CCN(C)CC1 (stereo not given),78.9%

row,SMILES,viability
1,O=C(CSc1nnnn1C1CCCC1)N1CCN(C(=O)c2ccco2)CC1,105%
2,Cc1ccccc1-c1nc(CS(=O)(=O)CC(=O)N(C)C2CCCCC2)c(C)o1,90.9%
3,O=S(=O)(c1ccc(OCC(O)CN2CCN(c3ccccc3)CC2)cc1)N1CCOCC1 (stereo not given),110%
4,O=C(C1CCCO1)N1CCN(C(c2ccccc2)c2ccccc2)CC1 (stereo not given),89.1%
5,CCn1nnnc1SCC(=O)N1CCOCC1,101%
6,CC(NC(=O)c1ccc2c(c1)OCO2)C(c1cccs1)N1CCOCC1 (stereo not given),106%
7,CCC12CN3CC(CC)(CN(C1)C3c1ccc(OC(C)C)cc1)C2=O (stereo not given),110%
8,O=C1CCC(c2ccccc2)N1C(=O)c1cccnc1 (stereo not given),105%
9,CCOC(=O)CSc1nnc(CNC(=O)c2cccs2)n1-c1cc(OC)ccc1OC,113%
10,Cn1c(=O)c2c(nc(NCc3ccco3)n2C/C=C/c2ccccc2)n(C)c1=O,89.3%
11,O=C(CS(=O)(=O)c1cn(Cc2ccc(Cl)cc2)c2ccccc12)N1CCOCC1,105%
12,CCN(C(=O)CN1CCN(c2ccccc2OC)CC1)c1c(N)n(Cc2ccccc2)c(=O)[nH]c1=O,98.7%
13,CCn1c(CNc2ccc(C)cc2)nnc1SCC(=O)NCc1ccccc1,91.1%
14,CCOC(=O)N1CCC(NC(=O)C2CCCN2C(=O)OCc2ccccc2)CC1 (stereo not given),103%
15,Cc1ccc(-c2nnc(-c3ccc(Br)cc3)o2)o1,99.9%
16,CN(C)S(=O)(=O)c1ccc(C(=O)N2CCCC2c2nc3ccccc3s2)cc1 (stereo not given),91.1%
17,CC(=O)c1c(OCC(=O)O)ccc2c(C)cc(=O)oc12,101%
18,Cc1ccc2cc(C(c3nnnn3CC3CCCO3)N3CCc4ccccc4C3)c(=O)[nH]c2c1 (stereo not given),105%
19,O=C(c1ccccc1)N1CCN(CC2CC=CCC2)CC1 (stereo not given),102%
20,Cc1ccccc1-c1nc(CS(=O)(=O)CC(=O)NCc2ccccc2)c(C)o1,87.8%
